ChEMBL document CHEMBL1132584, “5-Alkyl-2-(alkylthio)-6-(2,6-dihalophenylmethyl)-3, 4-dihydropyrimidin-4(3H)-ones: novel potent and selective dihydro-alkoxy-benzyl-oxopyrimidine derivatives” (J Med Chem, 1999)

Columns and labels:
[1] = tested on: MT4; experiment: Concentration required to achieve 50% protection of MT-4 cells from HIV-1-induced cytopathogenicity.; type: functional, cell-based; details: Homo sapiens
Summary of the method: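 MT-4 cells (1×10^4/well) exposed to test compound dilutions (DMSO stock 200 mM, diluted in medium), then infected with HIV-1 IIIB at 100 CCID50/well; 4-day incubation at 37 °C; viable cells counted by MTT; EC50 is the dose giving 50% protection from virus-induced cytopathicity; means of at least two separate experiments.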

[2] = tested on: MT4; experiment: Cytotoxicity against mock-infected MT-4 cells.; type: functional; details: Homo sapiens
Summary of the method: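 Mock-infected MT-4 cells (1×10^4/well) incubated 4 days at 37 °C alongside the antiviral assay with serial compound dilutions (from 200 mM DMSO stock); viability read by MTT; CC50 is the dose lowering viability of mock-infected cells by 50%; means of at least two separate experiments.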

[3] = target: Human immunodeficiency virus type 1 reverse transcriptase (Human immunodeficiency virus 1, UniProt Q72547); experiment: Concentration required to inhibit the HIV-1 reverse transcriptase activity by 50%.
Summary of the method: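 Purified recombinant HIV-1 RT, RNA-dependent polymerase activity. Substrate: [³H]dGTP, […] (1 Ci/mmol). Reaction 30 min at 37 °C, then acid-insoluble radioactivity counted on glass-fibre filters.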

[4] = tested on: MT4; experiment: Selectivity index measured as the ratio of CC50 / EC50.; type: functional
Summary of the method: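 Selectivity index: CC50 in mock-infected MT-4 cells divided by EC50 against HIV-1 IIIB cytopathicity in MT-4 cells, both from MTT read-out after 4-day culture.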

Compound | EC50 [1] [µM] | CC50 [2] [µM] | IC50 [3] [µM] | Selectivity index [4] [SI]
Cc1c(O)nc(SCC(C)C)nc1Cc1c(F)cccc1F | 0.1 | 164 | 0.09 | 1640
CC(C)Sc1nc(Cc2c(F)cccc2F)cc(=O)[nH]1 | 0.05 | > 200 | 0.05 | >4000
CCC(C)Sc1nc(O)cc(Cc2ccccc2)n1 (stereo not drawn) |  |  | 1 | 125
Cc1c(O)nc(SC2CCCCC2)nc1Cc1c(F)cccc1F | 0.09 | > 200 | 0.07 | >2222
CCC(C)Sc1nc(O)cc(Cc2ccccc2Cl)n1 (stereo not drawn) | 1 | 200 | 1.6 | 200
CCC(C)Sc1nc(O)c(C)c(Cc2cccc(Cl)c2)n1 (stereo not drawn) | 0.96 | > 200 | 0.9 | >208
Oc1cc(Cc2c(Cl)cccc2Cl)nc(SC2CCCC2)n1 | 0.4 | > 200 | 0.4 | >500
CCC(C)Sc1nc(O)cc(Cc2c(F)cccc2F)n1 (stereo not drawn) | 0.04 | > 200 | 0.05 | >5000
CCCCSc1nc(O)c(C)c(Cc2c(Cl)cccc2Cl)n1 | 1.1 | > 200 | 1.15 | >171
Oc1cc(Cc2c(F)cccc2F)nc(SC2CCCCC2)n1 | 0.08 | > 200 | 0.09 | >2500
Cc1c(Cc2c(F)cccc2F)nc(SC2CCCC2)[nH]c1=O | 0.08 | > 200 | 0.08 | >2500
CCCCSc1nc(O)c(C)c(Cc2c(F)cccc2F)n1 | 0.08 | > 200 | 0.09 | >2500
Cc1ccnc2c1NC(=O)c1cccnc1N2C1CC1 [NEVIRAPINE] |  | > 200 |  | 
CCOCn1c(Cc2ccccc2)c(C(C)C)c(=O)[nH]c1=O [EMIVIRINE] | 0.03 | 200 | 0.04 | 6666
CC(C)Sc1nc(O)cc(Cc2c(Cl)cccc2Cl)n1 | 1.9 | > 200 | 1.5 | >105
CCC(C)Sc1nc(O)cc(Cc2ccc(Cl)cc2)n1 (stereo not drawn) | 5 | 120 | 4.8 | 24
Oc1cc(Cc2c(Cl)cccc2Cl)nc(SC2CCCCC2)n1 | 0.6 | > 200 | 0.4 | >333
Cc1c(O)nc(SC2CCCC2)nc1Cc1c(Cl)cccc1Cl | 1.8 | > 200 | 1.7 | >111
CCC(C)Sc1nc(O)cc(Cc2ccc([N+](=O)[O-])cc2)n1 (stereo not drawn) | 1.5 | 151 | 1.2 | 101
CSc1nc(O)c(C)c(Cc2c(F)cccc2F)n1 | 0.19 | 200 | 0.2 | 1053
CCC(C)Sc1nc(O)cc(Cc2ccccc2F)n1 (stereo not drawn) | 0.26 | 200 | 0.3 | 769
CCC(C)Sc1nc(O)c(C)c(Cc2ccccc2)n1 (stereo not drawn) |  |  | 0.5 | 140
CSc1nc(O)c(C)c(Cc2c(Cl)cccc2Cl)n1 | 38 | > 200 |  | 5.2
CC(C)CSc1nc(O)cc(Cc2c(Cl)cccc2Cl)n1 | 0.45 | > 200 | 0.6 | >444
CCC(C)Sc1nc(O)cc(Cc2cccc(Cl)c2)n1 (stereo not drawn) | 2 | 116 | 1.9 | 58
Cc1c(Cc2c(F)cccc2F)nc(SC(C)C)[nH]c1=O | 0.05 | > 200 | 0.05 | >4000

Compound | EC50 [1] [µM] | CC50 [2] [µM] | IC50 [3] [µM] | Selectivity index [4] [SI]
CCC(C)Sc1nc(O)cc(Cc2c(Cl)cccc2Cl)n1 (stereo not drawn) | 0.14 | > 200 | 0.1 | >1428
CCC(C)Sc1nc(O)cc(Cc2ccc(F)cc2)n1 (stereo not drawn) | 8.7 | > 200 | 7.4 | 23
CCC(C)Sc1nc(O)c(C)c(Cc2ccccc2F)n1 (stereo not drawn) | 0.41 | 140 | 0.41 | 341
O=c1cc(Cc2c(F)cccc2F)nc(SC2CCCC2)[nH]1 | 0.08 | > 200 | 0.08 | >2500
CCC(C)Sc1nc(O)c(C)c(Cc2ccc([N+](=O)[O-])cc2)n1 (stereo not drawn) | 2 | > 200 | 1.8 | >100
CCCCSc1nc(O)cc(Cc2c(F)cccc2F)n1 | 0.18 | 162 | 0.2 | 900
CSc1nc(O)cc(Cc2c(F)cccc2F)n1 | 0.81 | > 200 | 0.8 | >247
CCC(C)Sc1nc(O)cc(Cc2ccccc2[N+](=O)[O-])n1 (stereo not drawn) | 0.25 | > 200 | 0.3 | >800
CCCCSc1nc(O)cc(Cc2c(Cl)cccc2Cl)n1 | 0.44 | > 200 | 0.5 | >454
CCC(C)Sc1nc(O)c(C)c(Cc2cccc(F)c2)n1 (stereo not drawn) | 1.2 | > 200 | 1.5 | >166
CSc1nc(O)cc(Cc2c(Cl)cccc2Cl)n1 | 3.2 | > 200 | 3 | >62
Oc1cc(Cc2ccccc2)nc(SC2CCCC2)n1 |  |  | 1.6 | 86
CCC(C)Sc1nc(O)cc(Cc2cccc(F)c2)n1 (stereo not drawn) | 0.7 | > 200 | 0.6 | >286
CCC(C)Sc1nc(O)c(C)c(Cc2ccccc2Cl)n1 (stereo not drawn) | 0.27 | > 200 | 0.4 | >741
Cc1c(O)nc(SC2CCCCC2)nc1Cc1c(Cl)cccc1Cl | 22 | > 200 | 4.9 | >9
CC(C)CSc1nc(O)cc(Cc2c(F)cccc2F)n1 | 0.14 | 182 | 0.2 | 1300
CCC(C)Sc1nc(O)cc(Cc2cccc([N+](=O)[O-])c2)n1 (stereo not drawn) | 0.4 | 157 | 0.3 | 392
Cc1c(O)nc(SC(C)C)nc1Cc1c(Cl)cccc1Cl | 1.3 | > 200 | 1.15 | >154
CCC(C)Sc1nc(O)c(C)c(Cc2ccc(F)cc2)n1 (stereo not drawn) | 11 | 105 | 13 | 9.5
CCC(C)Sc1nc(O)c(C)c(Cc2c(F)cccc2F)n1 (stereo not drawn) | 0.05 | > 200 | 0.05 | >4000
CCC(C)Sc1nc(O)c(C)c(Cc2cccc([N+](=O)[O-])c2)n1 (stereo not drawn) | 0.35 | > 200 | 0.4 | >571
CCC(C)Sc1nc(O)c(C)c(Cc2c(Cl)cccc2Cl)n1 (stereo not drawn) | 0.05 | > 200 | 0.06 | >4000
Cc1c(O)nc(SC2CCCC2)nc1Cc1ccccc1 |  | > 200 | 0.5 | >333
Cc1c(O)nc(SCC(C)C)nc1Cc1c(Cl)cccc1Cl | 1.2 | > 200 | 1.1 | >166
CCC(C)Sc1nc(O)c(C)c(Cc2ccc(Cl)cc2)n1 (stereo not drawn) | 9.5 | > 200 | 8.5 | >20
